PAD4 inh = blocks human protein arginine deiminase 4; recombinant PAD4, RCA probe fluorescence polarization; hit rate 0.41% among 330,000; inhibition, % at 6.36 µM;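 active = percent inhibition above a cutoff equal to the mean of all tested compounds plus 3 SD, cut at about 15% in these data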
Apaf1 inhib = inhibitors of human Apaf-1 apoptosome. reconstituted apoptosome caspase-3 activity, DEVD-Rh110 fluorescence. inhibition, % at 20 µM. hit rate 0.71% among 330,000. AID 489030; active = inhibition of at least 40% at 20 µM
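Material: reconstituted apoptosome with Apaf-1, cytochrome c, caspase-9, procaspase-3, dATP; medium: pH 7.5 Hepes buffer with CHAPS, BSA, DTT; also added: cytochrome c and DEVD-Rh110 substrate; timing: 30 min plus 50 min, RT; signal: Rh110 fluorescence intensity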
GSTO1 inh = blocks human GSTO1 in RBBP9 counter-screen | P78417 | recombinant GSTO1, activity-based probe fluorescence polarization | inhibition, % at 5.96 µM | hit rate 1.1% among 300,000 | AID 1974;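 active = inhibition above the campaign mean inhibition plus 3 SD, cut at about 35% in these data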
Target sequence (P78417 whole entry, looked up): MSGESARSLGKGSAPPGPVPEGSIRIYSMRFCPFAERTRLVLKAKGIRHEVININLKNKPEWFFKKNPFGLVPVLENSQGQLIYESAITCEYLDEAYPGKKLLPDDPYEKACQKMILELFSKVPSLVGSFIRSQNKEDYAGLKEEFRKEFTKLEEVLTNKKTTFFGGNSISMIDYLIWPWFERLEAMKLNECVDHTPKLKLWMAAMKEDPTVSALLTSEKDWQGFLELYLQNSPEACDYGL
PRMT1 inh = PRMT1 (human) inhibition, primary screen; Q99873; recombinant PRMT1, activity-based probe fluorescence polarization; inhibition, % at 2.79 µM; hit rate 1.3% among 370,000; AID 652257;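 active = inhibition above about 21% made by adding two undisclosed values, limit read from the data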
TDP2 absorb = TDP2 (human) inhibition, absorbance primary screen. hit rate 0.34% among 370,000. inhibition, % at 12.8 µM. recombinant TDP2, T5PNP hydrolysis, p-nitrophenol absorbance 415 nm;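 active = inhibition above the mean of all tested compounds plus 3 SD, set per campaign, cut at about 25% in these data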
Target sequence (O95551 whole entry, looked up): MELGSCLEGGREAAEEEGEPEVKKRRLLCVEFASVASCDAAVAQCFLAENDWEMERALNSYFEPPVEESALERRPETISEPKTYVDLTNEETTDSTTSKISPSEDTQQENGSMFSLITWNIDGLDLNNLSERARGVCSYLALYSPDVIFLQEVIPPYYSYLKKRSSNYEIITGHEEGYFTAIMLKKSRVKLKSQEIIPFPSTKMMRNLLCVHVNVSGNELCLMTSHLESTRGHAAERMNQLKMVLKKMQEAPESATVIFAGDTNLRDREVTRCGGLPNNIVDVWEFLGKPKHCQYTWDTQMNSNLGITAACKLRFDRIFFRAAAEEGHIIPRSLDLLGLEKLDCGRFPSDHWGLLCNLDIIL
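Assay system: Recombinant human TDP2 | Quantity: 120 nM TDP2 per well | Incubation: 2 h at 37 °C | Signal: Epi absorbance | Evaluation: Percent inhibition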
PRMT1 inh conf = PRMT1 (human) inhibition, FP confirmation | recombinant His-PRMT1, activity-based probe fluorescence polarization | AID 687036 | shares compounds with PRMT1 inh | inhibition, % at 2.79 µM | hit rate 42% among 3,300;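 active = mean inhibition across replicates above the hit cutoff derived for the earlier primary screen, cut at about 22% in these data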
Large screens that a line does not name were inactive (follow-up assays come after a bar, where shown). An excerpt weighted towards active compounds, which were near 2.6% of everything screened.

C#Cc1cccc(OCC(C)CN2CCC(C(O)(c3ccccc3)c3ccccc3)CC2)c1 (centres undefined)	none (no result: PAD4 inh, Apaf1 inhib, GSTO1 inh)
C=CCSc1nnc(N2C(=O)C(O)=C(C(=O)c3ccco3)C2c2ccccc2F)s1 (centres undefined)	PRMT1 inh 27 | PRMT1 inh conf inactive
COc1ccc(-c2c(-c3cc(OC)cc(OC)c3)n(C)c3ccc(Br)cc23)cc1	none (no result: GSTO1 inh)
Cc1ccc(C(=O)CNc2cccc([N+](=O)[O-])c2)cc1	none
CC(=O)Nc1c(O)nc(SCC(=O)Nc2c(C)cccc2C)[nH]c1=O	PRMT1 inh 57 | PRMT1 inh conf 25
O=C(C=Cc1ccco1)c1ccco1	PRMT1 inh 43 (no result: PAD4 inh, Apaf1 inhib, GSTO1 inh) | PRMT1 inh conf inactive
O=C(CCCN1C(=O)/C(=C/c2ccco2)SC1=S)Nc1cccc(C(=O)O)c1	PRMT1 inh 33 | PRMT1 inh conf inactive
CC(=O)C1=C(C)NC(SCC(=O)c2ccc(Cl)cc2)=C(C#N)C1CC(C)C (centres undefined)	none
Cc1ccc(-c2nn(-c3ccccc3)cc2/C=C/C(=O)O)o1	PRMT1 inh 31 | PRMT1 inh conf inactive
Cn1c(SCC(=O)c2ccccc2)nnc1C1COc2ccccc2O1 (centres undefined)	none
CCCCCCC(=O)N(O)C1CC(=O)N(c2ccc(Br)cc2)C1=O (centres undefined)	PRMT1 inh 42 | PRMT1 inh conf 73
N#Cc1ccc(NC(=O)CSc2nc3[nH]c(=O)cc(O)c3s2)cc1	none (no result: GSTO1 inh)
CCOC(=O)C(C(C)=O)c1c(Br)c(O)c(O)c2c(C(=O)c3ccc(C)cc3)coc12 (centres undefined)	GSTO1 inh 67, PRMT1 inh 40 | PRMT1 inh conf inactive
CN(C)C(=O)c1ccc(SC(=S)NCc2ccccc2)cc1	PRMT1 inh 59 (no result: PAD4 inh, Apaf1 inhib, GSTO1 inh) | PRMT1 inh conf 69
Cc1ccc(/C=C2/NC(=O)N(Cc3ccc(Br)cc3)C2=O)o1	PRMT1 inh 80 | PRMT1 inh conf inactive
COc1ccc(NC(=O)N(C)C[C@@H]2OCc3cn(nn3)CCCC(=O)N([C@H](C)CO)C[C@H]2C)cc1	PRMT1 inh 65 (no result: PAD4 inh, Apaf1 inhib, GSTO1 inh) | PRMT1 inh conf inactive
Cc1ccc(NC2=CC(=O)CC(C)(C)C2)cc1F	none
CCCCCC(=O)Nc1ccc(C(=O)CN2C(=O)NC3(CCCCCC3)C2=O)cc1	none
Cc1cccc(-c2cccc3[nH]c4c(c23)CCN2C(=O)[C@H]3[C@H](C)ON(C)[C@H]3C[C@@H]42)c1	none (no result: PAD4 inh, Apaf1 inhib, GSTO1 inh)
CN1C2=N[C@@H](c3cccc(C(F)(F)F)c3)CC(=O)N2/C(=C\c2ccccc2)[C@H]1c1ccccc1	PRMT1 inh 55 (no result: PAD4 inh, Apaf1 inhib, GSTO1 inh) | PRMT1 inh conf 47
CCN(CC)CCNC(=O)c1ccc(N2CCCCC2)c(NS(=O)(=O)c2ccc(C)cc2)c1	none
CCOc1ccc(Nc2ccc(N)c(S(=O)(=O)O)c2)cc1	PRMT1 inh 36 (no result: PAD4 inh, Apaf1 inhib, GSTO1 inh) | PRMT1 inh conf inactive
CCOc1ccc(C(=O)CSc2nnc3ccccn23)cc1	none
Cc1[nH]n(-c2ccccc2)c(=O)c1C(=O)c1ccc([N+](=O)[O-])cc1	none
O=c1[nH]c(-c2ccccn2)nc2sc(-c3ccccc3)cc12	PRMT1 inh 33 (no result: PAD4 inh, Apaf1 inhib, GSTO1 inh) | PRMT1 inh conf inactive
CCOc1ccccc1N1C(=O)CC(Sc2n[nH]c(-c3ccccc3)n2)C1=O (centres undefined)	PRMT1 inh 73 | PRMT1 inh conf 78
CC(C)c1onc(C(=O)N(C)Cc2ccccc2)c1[N+](=O)[O-]	none
S=C1SCN(Cc2ccccn2)CN1Cc1ccco1	PRMT1 inh 30 | PRMT1 inh conf inactive
CC[C@H](CCCc1ccccc1OC)CCS(=O)(=O)N(C)C	none (no result: PAD4 inh, Apaf1 inhib, GSTO1 inh)
N#CC1(NC(=O)COC(=O)c2ccccc2[N+](=O)[O-])CCCCC1	none
O=C1CN(/N=C/c2ccc([N+](=O)[O-])o2)C(=O)N1	PRMT1 inh 30 | PRMT1 inh conf inactive
OCCN1CCN(c2nc(-c3ccccc3)c3cc(Cl)ccc3n2)CC1	none
Cc1ccc(C(=O)c2c3ccccc3[n+]([O-])n2CCC(=O)O)cc1	none
O=C(O)C(Cc1c[nH]c2ccccc12)NS(=O)(=O)c1cccc(Cl)c1Cl (centres undefined)	none
O=C(NC1=NCCS1)c1csc2ccccc12	PRMT1 inh 27 | PRMT1 inh conf inactive
COc1cc([N+](=O)[O-])c(OC)cc1Nc1ccccc1C(=O)O	none (no result: PAD4 inh, Apaf1 inhib, GSTO1 inh)
COCCN=c1scc(C)n1/N=C/C1CC2C=CC1C2 (centres undefined)	none
Nc1c(C(=O)Nc2ccccc2)sc2nc(N3CCOCC3)c3c(c12)CCCC3	PRMT1 inh 35 (no result: PAD4 inh, Apaf1 inhib, GSTO1 inh) | PRMT1 inh conf inactive
CC[C@]12c3[nH]c4ccccc4c3CCN1C(=O)C(CC(=O)NCc1ccc(OC)c(OC)c1)C[C@@H]2C(=O)N1CCN(C(=O)C2CC2)CC1 (some centres undefined)	none (no result: GSTO1 inh)
CC(=O)c1ccc(S(=O)(=O)Nc2ccc(N3CCOCC3)cc2)cc1	none
N#CC(Sc1ccccn1)c1ccc(Cl)cc1 (centres undefined)	PRMT1 inh 46 | PRMT1 inh conf 35
CC1(C)CC2C1CCC1(O)CC2(C)CCC1N(O)c1ccc(C(=O)NCCO)cn1 (centres undefined)	PRMT1 inh 28 (no result: GSTO1 inh) | PRMT1 inh conf inactive
NC(=O)C1Cc2ccccc2CN1C(=O)c1cccc(Oc2ccccc2)c1 (centres undefined)	PRMT1 inh 106 | PRMT1 inh conf inactive
S=c1[nH]c(-c2ccccc2)cs1	PRMT1 inh 30 | PRMT1 inh conf inactive
CSc1nc(=S)cc(C)[nH]1	PRMT1 inh 83 | PRMT1 inh conf 89
COc1ccc(/C=C/C(=O)NC2=NCCS2)c(OC)c1	none (no result: PAD4 inh, Apaf1 inhib, GSTO1 inh)
Cc1ccc2c(c1)c1c(n2CC(O)CN2C(=O)CNC2=O)C(=O)CCC1 (centres undefined)	PRMT1 inh 33 | PRMT1 inh conf inactive
O=C(NC1=NCCS1)c1ccccc1Cl	none
CCOC(=O)C1=C(CSc2nc3c(cc2C#N)CCC3)OC(N)=C(C#N)C1c1ccccc1 (centres undefined)	PRMT1 inh 46 | PRMT1 inh conf inactive
CCOC(=O)CNC(=O)Cn1cnc2c(cnn2-c2ccc(C)cc2)c1=O	PRMT1 inh 76 | PRMT1 inh conf inactive
O=[N+]([O-])c1cnc2ccccc2c1Sc1ccccc1	PRMT1 inh 73 (no result: PAD4 inh, Apaf1 inhib, GSTO1 inh) | PRMT1 inh conf 71
CCOc1ccccc1C(=O)NCC(=O)NCCCSc1ccccc1	none
COc1ccccc1N(C(C)=O)C1=C(Cl)C(=O)c2ccccc2C1=O	PRMT1 inh 94 (no result: PAD4 inh, Apaf1 inhib, GSTO1 inh) | PRMT1 inh conf 89
O=S(=O)([O-])CCC[n+]1c(SCCCS(=O)(=O)O)sc2ccc(Cl)cc21	PRMT1 inh 71 | PRMT1 inh conf 75
COC(=O)Nc1ccc(SCC(=O)c2ccccc2)cc1	PRMT1 inh 26 | PRMT1 inh conf inactive
O=C(N/N=C\c1ccc([N+](=O)[O-])o1)C1COc2ccccc2O1 (centres undefined)	none
Cc1ccc(/C=C2/NC(=O)N(c3ccccc3)C2=O)o1	PRMT1 inh 60 | PRMT1 inh conf 30

Source: PubChem BioAssay (several laboratories)
